Reference: ChEMBL document CHEMBL3091462 (J Nat Prod, 2013)
Active and inactive are the calls of the source. The calls are words filed in the database; no cut-off is given here.

How the values were obtained:
SW-620 [1] = test: Antitumor activity against human SW620 cells xenografted in BALB/c-nude mouse assessed as reduction of tumor weight at 100 mg/kg, po administered every other day from day 2 to 21 (reference value: 417 mg); type: functional
Summary of the method: (§1)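 Male BALB/c-nude mice; 2 × 10^6 tumour cells in 0.2 mL PBS injected intradermally into the flank on day 0, n = 10 per group. Oral dosing every other day for 3 weeks, starting 2 days after inoculation. Caliper tumour volume = (width)2 × length/2, measured periodically. Tumours excised and weighed at day 21. Means ± SE.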

HCT-116 [2] = test: Antitumor activity against human HCT116 cells xenografted in BALB/c-nude mouse assessed as reduction of tumor weight at 100 mg/kg, po administered every other day from day 2 to 21 (reference value: 469 mg); type: functional; summary of the method: as §1
SW-620 [3] = test: Antitumor activity against human SW620 cells xenografted in BALB/c-nude mouse assessed as reduction of tumor volume at 100 mg/kg, po administered every other day from day 2 to 21; type: functional, organism-based; set-up: dose 100 mg/kg; summary of the method: as §1
HCT-116 [4] = test: Antitumor activity against human HCT116 cells xenografted in BALB/c-nude mouse assessed as reduction of tumor volume at 100 mg/kg, po administered every other day from day 2 to 21; type: functional, organism-based; set-up: dose 100 mg/kg; summary of the method: as §1
SW-620 [5] = test: Induction of apoptosis in human SW620 cells expressing p21 siRNA assessed as change in cell morphology at 10 uM after 24 hrs by phase-contrast microscopic analysis; type: functional, cell-based
Summary of the method: (§2)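 Cells plated at 5 × 10^4 per well and transfected with 100 nM scrambled or p21 siRNA in OPTI-MEM for 4 h. Complete RPMI medium was added and cells grown a further 24 h, then exposed to 10 μM for 24 h. Viability measured by direct count after trypan blue staining. Morphology viewed by phase-contrast at 200×. Means ± SD, three experiments in triplicate.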

HCT-116 [6] = test: Induction of apoptosis in human HCT116 cells expressing p21 siRNA assessed as change in cell morphology at 10 uM after 24 hrs by phase-contrast microscopic analysis; type: functional, cell-based; summary of the method: as §2
HCT-116 [7] = test: Induction of apoptosis in human HCT116 cells assessed as increase of expression of cleaved caspase-9 and caspase-3 after 24 hrs by immunoblotting; type: functional, cell-based
Summary of the method: (§3)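 HCT-116 or SW-620 cells treated with 0–10 μM for 24 h, lysed, and run on 15% SDS-PAGE immunoblots. Probed for Bcl-2 (1:1000), Bax (1:500), caspase-9/-3 and their cleaved forms (1:1000), and β-actin (1:1000). Bands quantified by densitometry; means ± SD of three experiments in duplicate.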

SW-620 [8] = test: Induction of apoptosis in human SW620 cells assessed as increase of Bax protein expression after 24 hrs by immunoblotting; type: functional, cell-based; summary of the method: as §3
SW-620 [9] = test: Induction of apoptosis in human SW620 cells assessed as reduction of Bcl-2 protein expression at 0.5 to 10 uM after 24 hrs by immunoblotting; type: functional, cell-based; summary of the method: as §3
SW-620 [10] = test: Induction of apoptosis in human SW620 cells at 10 uM after 48 hrs using Annexin V-FITC and propidium iodide staining by flow cytometry (reference value: 3.8 +/- 2.1%); type: functional
Summary of the method: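 Subconfluent cells in RPMI 1640 + 10% FBS treated with 0–10 μM for 48 h. Harvested cells incubated 10 min with FITC-annexin V/PI, then analysed by flow cytometry (488/525 nm for annexin V-FITC, 488/675 nm for PI). Reported as % apoptotic cells, means ± SD of three experiments in triplicate.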

SW-620 [11] = test: Effect on Cdk inhibitor gene expression in p53 deficient human SW620 cells at 0.5 to 10 uM after 24 hrs by immunoblotting; type: functional, cell-based
HCT-116 [12] = test: Decrease of cyclin A expression in human HCT116 cells after 24 hrs by immunoblotting; type: functional, cell-based
Summary of the method: (§4)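 HCT-116 or SW-620 cells exposed to 0–10 μM for 24 h. Cells lysed in Tris/NaCl/EDTA/1% Triton X-100 buffer with protease and phosphatase inhibitors at 4 °C, protein measured by BCA. Lysates run on 10–12.5% SDS-PAGE and immunoblotted, ECL detection. Cdk2, cyclin A and cyclin E antibodies used at 1:500; β-actin as loading control.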

HCT-116 [13] = test: Decrease of Cdk2 expression in human HCT116 cells after 24 hrs by immunoblotting; type: functional, cell-based; summary of the method: as §4
SW-620 [14] = test: Cell cycle arrest in human SW620 cells assessed as accumulation at S phase at 0.5 uM after 48 hrs using propidium iodide staining by flow cytometry (reference value: 43.1 +/- 1%); type: functional
SW-620 [15] = test: Cell cycle arrest in human SW620 cells assessed as accumulation at G2/M phase at 1 uM after 48 hrs using propidium iodide staining by flow cytometry (reference value: 9.1 +/- 0.3%); type: functional
SW-620 [16] = test: Cell cycle arrest in human SW620 cells assessed as accumulation at G0/G1 phase at 2 uM after 48 hrs using propidium iodide staining by flow cytometry (reference value: 47.8 +/- 1.2%); type: functional
SW-620 [17] = test: Cell cycle arrest in human SW620 cells assessed as accumulation at S phase at 10 uM after 48 hrs using propidium iodide staining by flow cytometry (reference value: 43.1 +/- 1%); type: functional
HCT-116 [18] = test: Cell cycle arrest in human HCT116 cells assessed as accumulation at S phase after 48 hrs using propidium iodide staining by flow cytometry; type: functional, cell-based
HCT-116 [19] = test: Cell cycle arrest in human HCT116 cells assessed as accumulation at G0/G1 phase at 10 uM after 48 hrs using propidium iodide staining by flow cytometry (reference value: 56.7 +/- 1.9%); type: functional
HCT-116 [20] = test: Cell cycle arrest in human HCT116 cells assessed as accumulation at S phase at 1 uM after 48 hrs using propidium iodide staining by flow cytometry (reference value: 36.3 +/- 1.7%); type: functional
HCT-116 [21] = test: Cell cycle arrest in human HCT116 cells assessed as accumulation at G0/G1 phase at 1 uM after 48 hrs using propidium iodide staining by flow cytometry (reference value: 56.7 +/- 1.9%); type: functional
HCT-116 [22] = test: Cell cycle arrest in human HCT116 cells assessed as accumulation at G2/M phase at 0.5 uM after 48 hrs using propidium iodide staining by flow cytometry (reference value: 7.1 +/- 0.3%); type: functional
HCT-116 [23] = test: Cell cycle arrest in human HCT116 cells assessed as accumulation at G0/G1 phase at 0.5 uM after 48 hrs using propidium iodide staining by flow cytometry (reference value: 56.7 +/- 1.9%); type: functional
[24] = Cytotoxicity against human CCD-112CoN cells assessed as cell viability up to 10 uM after 24 to 72 hrs; type: cell-based
Summary of the method: (§5)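 Cells seeded at 10^5 per well in RPMI 1640/10% FBS at 37 °C. Subconfluent cells exposed to 0, 0.1, 0.5, 1, 2, 5 or 10 μM for 48 h, or to 10 μM for 24, 48 and 72 h; ethanol vehicle, at most 0.01% v/v final. Cells trypsinized and counted by hemocytometer. Viability as % of control, means ± SD, three experiments in triplicate.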

SW-620 [25] = test: Cytotoxicity against human SW620 cells assessed as cell viability at 0.1 to 2 uM after 24 to 72 hrs; type: functional, cell-based; summary of the method: as §5
SW-620 [26] = test: Cytotoxicity against human SW620 cells after 24 to 72 hrs; type: functional, cell-based; summary of the method: as §5
HCT-116 [27] = test: Cytotoxicity against human HCT116 cells after 24 to 72 hrs; type: functional, cell-based; summary of the method: as §5

Structure (SMILES): CC(C)c1cccc(=O)c(O)c1 [HINOKITIOL]
- Activity (SW-620 [1]): 252 mg
- Activity (HCT-116 [2]): 245 mg
- Activity (SW-620 [3]): Active
- Activity (HCT-116 [4]): Active
- Activity (SW-620 [5]): inactive
- Activity (HCT-116 [6]): inactive
- Activity (HCT-116 [7]): Dose-dependent effect
- Activity (SW-620 [8]): Dose-dependent effect
- Activity (SW-620 [9]): Active
- Activity (SW-620 [10]): 80.3%
- Activity (SW-620 [11]): inactive
- Activity (HCT-116 [12]): Dose-dependent effect
- Activity (HCT-116 [13]): Dose-dependent effect
- Activity (SW-620 [14]): 43.3%
- Activity (SW-620 [15]): 6.8%
- Activity (SW-620 [16]): 43.1%
- Activity (SW-620 [17]): 87%
- Activity (HCT-116 [18]): Dose-dependent effect
- Activity (HCT-116 [19]): 38.8%
- Activity (HCT-116 [20]): 37.2%
- Activity (HCT-116 [21]): 55.1%
- Activity (HCT-116 [22]): 8%
- Activity (HCT-116 [23]): 56.5%
- Activity [24]: Non-toxic
- Activity (SW-620 [25]): Active
- IC50 (SW-620 [26]): 4.4 µM
- growth inhibition (GI) (SW-620 [26]): Dose-dependent effect
- IC50 (HCT-116 [27]): 4.5 µM
- growth inhibition (GI) (HCT-116 [27]): Dose-dependent effect
